CHRM4 PAM: human M4 muscarinic receptor positive allosteric modulators, primary screen, CHO-K1 cells, Fluo-8 calcium fluorescence; Muscarinic acetylcholine receptor M4 (Homo sapiens), P08173; CHO-K1 hM4/Gqi5, ACh EC20; 0% = ACh EC20, 100% = maximal ACh; activation, % at 3 µM; 360,000 compounds, 0.4% hits;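 active = activation above its plate's cutoff, the mean activation of sample wells plus 3 SD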
Target sequence (P08173 whole entry, looked up): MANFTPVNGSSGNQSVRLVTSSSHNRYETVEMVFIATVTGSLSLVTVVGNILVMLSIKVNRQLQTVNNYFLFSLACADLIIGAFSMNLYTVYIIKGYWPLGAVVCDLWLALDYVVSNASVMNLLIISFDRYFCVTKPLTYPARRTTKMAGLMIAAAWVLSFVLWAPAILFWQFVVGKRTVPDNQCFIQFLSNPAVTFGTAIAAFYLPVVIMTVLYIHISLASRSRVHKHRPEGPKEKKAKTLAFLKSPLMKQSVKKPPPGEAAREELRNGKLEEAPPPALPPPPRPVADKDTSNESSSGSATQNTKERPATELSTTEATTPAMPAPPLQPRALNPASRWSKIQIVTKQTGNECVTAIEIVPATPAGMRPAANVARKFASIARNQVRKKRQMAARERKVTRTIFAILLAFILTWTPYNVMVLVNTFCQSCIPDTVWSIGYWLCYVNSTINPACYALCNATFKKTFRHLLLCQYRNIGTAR
TAAR1 ag: human TAAR1 agonists, primary screen, Fluo-8 calcium fluorescence, CHO RD-HGA16 cells | Trace amine-associated receptor 1 (Homo sapiens), Q96RJ0 | vehicle wells 0%, saturating PEA agonist 100% | activation, % at 3 µM | 360,000 compounds, 0.99% hits | AID 624467, 2012;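 active = activation above the mean activation of all test compounds in the run plus 3 SD, cut at about 38% in these data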
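System: CHO-derived RD-HGA16 cells with stable Gα16 and human TAAR1 / Times: 17-24 h plating, Fluo-8 75 min 37 °C, 30 min RT / Technique: calcium-sensitive Fluo-8 signal, excitation 470-495, emission 515-575 nm / Measure: % activation relative to PEA EC100 response / Benchmarks: DMSO and PEA EC100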
M4 ag: human M4 muscarinic receptor agonists, primary screen, CHO-K1 cells, Fluo-8 calcium fluorescence; CHO-K1 hM4/Gqi5; vehicle 0%, full acetylcholine response 100%; 360,000 compounds, 0.14% hits; activation, % at 3 µM; AID 624127, 2012; Muscarinic acetylcholine receptor M4 (Homo sapiens), P08173;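 active = activation above the run mean over all test wells plus 3 SD, cut at about 32% in these data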;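 note: peak over basal fluorescence ratio per well then scaled between controls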
CHRM4 antagonist: human M4 muscarinic receptor antagonists, primary screen, CHO cells, Fluo-8 calcium fluorescence | Muscarinic acetylcholine receptor M4 (Homo sapiens), P08173 | inhibition, % at 3 µM | CHO-hM4 cells, ACh EC80 | 360,000 compounds, 0.73% hits;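 active = inhibition above its plate's cutoff, the mean inhibition of sample wells plus 3 SD, cut at about 27% in these data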
TAAR1 antag: human TAAR1 antagonists, primary screen, Fluo-8 calcium fluorescence, CHO RD-HGA16 cells; Trace amine-associated receptor 1 (Homo sapiens), Q96RJ0; antagonist; inhibition, % at 3 µM; 360,000 compounds, 1.5% hits; AID 624466, 2012;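 active = inhibition above a per-plate cutoff, the mean inhibition of test compounds on that plate plus 3 SD, cut at about 49% in these data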
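Assay system: CHO-derived RD-HGA16 cells stably expressing human TAAR1 plus Gα16. Timing: 140 s kinetic read after compound, 140 s after agonist. Technique: kinetic Fluo-8 calcium fluorescence measurement. Measure: % inhibition of agonist calcium response.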
TAAR1 ag conf: human TAAR1 agonists, retest of hits, confirmation, Fluo-8 calcium fluorescence, CHO RD-HGA16 cells | shares compounds with TAAR1 ag | scaled: DMSO 0%, maximal phenethylamine 100% | activation, % at 3 µM | 2,400 compounds, 82% hits;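 active = activation above a cutoff set at the run's mean compound activation plus 3 SD, cut at about 39% in these data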
Ga16 nonsel ag: nonselective calcium mobilization agonists, CHO-Ga16 cells, counter-screen for hTAAR1 agonist project, cell-based, fluorescence, CHO-Ga16 parental line; shares compounds with TAAR1 ag; activation, % at 3 µM; 2,400 compounds, 50% hits; Fluo-8 calcium fluorescence; normalized to maximal ATP response, DMSO zero;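 active = activation above the run cutoff, the mean activation over all tested wells plus 3 SD, cut at about 12% in these data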
TAAR1 desens: TAAR1 desensitization by agonist hits, confirmation, counter-screen for TAAR1 agonist project, cell-based, fluorescence, tachyphylaxis; shares compounds with TAAR1 ag; CHO RD-HGA16 hTAAR1, Fluo-8 calcium, beta-PEA response inhibition; inhibition, % at 3 µM; 2,400 compounds, 46% hits; AID 651951, 2012;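 active = inhibition above the run cutoff, the mean inhibition of all test compounds plus 3 SD, cut at about 49% in these data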;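 note: beta-PEA stimulus applied at its EC80; loss of beta-PEA calcium signal after compound pretreatment read as receptor desensitization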
Ga16 nonsel ant: inhibition of ATP-evoked calcium response in CHO-Ga16 cells, counter-screen for TAAR1 agonist project, cell-based, fluorescence | shares compounds with TAAR1 ag | CHO-Ga16 ATP-induced calcium, Fluo-8 fluorescence | inhibition, % at 3 µM | 2,400 compounds, 39% hits | AID 651952, 2012;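 active = inhibition above the plate's mean compound inhibition plus 3 SD, computed per plate, cut at about 22% in these data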
Numbers stand for hits; i = inactive; nt = no result given. Most compounds without a hit are left out; they make up all but 3% or so of the library.

SMILES | CHRM4 PAM | TAAR1 ag | M4 ag | CHRM4 antagonist | TAAR1 antag | TAAR1 ag conf | Ga16 nonsel ag | TAAR1 desens | Ga16 nonsel ant
O=C(Cc1ccccc1)NCC(=O)N1CCc2ccccc2C1 | i | i | i | i | i | nt | nt | nt | nt
CCOC(=O)[C@]12CCC=C1N(Cc1ccc3c(c1)OCO3)C(=O)[C@H](CC(=O)N1CCSCC1)C2 | i | i | i | i | i | nt | nt | nt | nt
Cc1nc2ncnn2c(N2CCN(C(c3ccccc3)c3ccccc3)CC2)c1C | i | 49 | i | i | i | i | 15 | i | i
N=C(N)SCc1ccc(Cl)cc1Cl | i | 58.1 | i | i | i | 86.8 | 18.7 | 60.3 | i
Cc1cccn2c(CNCC3OCCc4ccccc43)c(C(=O)N3CCCCC3)nc12 (stereo unspecified) | i | 69.2 | i | i | i | 74.3 | i | 60.8 | i
Cc1cn([C@H]2C[C@H](O)[C@@H](COS(=O)(=O)O)O2)c(=O)[nH]c1=O | i | i | i | i | i | nt | nt | nt | nt
COc1ccc(-c2c(C#N)c(N)nc(Sc3ccc(Cl)cc3)c2C#N)cc1 | i | i | i | i | i | nt | nt | nt | nt
C=CCn1c(O)c(C2=c3ccccc3=NC2=O)c2ccccc21 | i | 63.9 | i | 49.8 | i | 63.1 | 38.1 | 68.0 | 52.0
O=C(Nc1ccccc1F)c1ccc(OCc2ccccc2)cc1 | i | nt | i | i | nt | nt | i | nt | i
CN1CCCCC(NC(=O)c2cccs2)C1=O (stereo unspecified) | nt | i | nt | nt | i | nt | nt | nt | nt
CCCCCC(=O)NNC(=O)c1c(O)c2ccccc2n(CC)c1=O | i | 48 | i | i | i | i | 24 | i | i
FC(F)(F)c1cc(CCN2CCNC[C@H]2Cc2cccc3ccccc23)cc(C(F)(F)F)c1 | i | 84 | i | i | 95 | 51 | 28 | i | 40
COc1cc(/C=C2/C(=O)c3cccc([N+](=O)[O-])c3C2=O)c(Br)cc1O | i | 50 | i | i | i | i | 28 | i | 46
CCN1CCN(S(=O)(=O)c2cccc3nsnc23)CC1 | i | i | i | i | i | nt | nt | nt | nt
CC(Sc1ccc(Cl)cc1)C(=O)Nc1ccc(S(=O)(=O)N2CCOCC2)cc1 (stereo unspecified) | i | 92 | i | i | 50 | 90 | 48 | 73 | 39
CC(=NCCc1ccccc1)C1=C(O)CSC1=O | i | 93.0 | i | i | 74.7 | 84.0 | i | 56.5 | i
O=C(Cc1n[nH]c(=O)[nH]c1=O)N/N=C/c1ccccc1O | i | nt | i | i | nt | nt | i | nt | i
Cc1[nH]c2ccccc2c1CC(=O)Nc1ccc(Nc2cccnc2)c(Br)c1 | nt | i | nt | nt | i | nt | nt | nt | nt
CN(C)C(=O)C(=O)c1cccn1-c1ccccc1C#N | i | i | i | i | i | nt | nt | nt | nt
Cc1cc(C(c2ccc(O)cc2)c2cc(C)c(O)cc2C)c(C)cc1O | i | 113.0 | i | i | 85.0 | 131.0 | 77.5 | 78.1 | 41.2
CCn1cc(S(=O)(=O)NCCc2ccccc2OC)cn1 | i | 45.6 | i | i | i | 59.5 | i | i | i
O=C(Nc1cccc(N2C(=O)C=CC2=O)c1)c1cccs1 | i | 56.7 | i | i | i | i | 18.9 | i | 21.6
CN(C)CCC(c1ccccc1)c1ccccn1 (stereo unspecified) | i | i | i | i | i | nt | nt | nt | nt
COC(=O)c1cc2c(c3c4cc(F)ccc4n(S(=O)(=O)c4cccc(C)c4)c13)C(=O)N(C)C2 | nt | i | nt | nt | i | nt | nt | nt | nt
O=C(NNC(=S)NC(=O)c1ccc(Br)cc1)c1ccc([N+](=O)[O-])cc1 | i | 124 | i | i | 95 | 142 | 110 | 96 | 65
SMILES | CHRM4 PAM | TAAR1 ag | M4 ag | CHRM4 antagonist | TAAR1 antag | TAAR1 ag conf | Ga16 nonsel ag | TAAR1 desens | Ga16 nonsel ant
COc1ccc(C2(C)NC(=O)N(CC(=O)c3cc(C)n(C4CC4)c3C)C2=O)cc1 (stereo unspecified) | i | 136.9 | 35.3 | i | 82.8 | 104.3 | 50.0 | i | 26.2
COc1ccc(Nc2nc(N3CCCCC3)c3ccccc3n2)cc1 | i | 62.7 | i | i | i | 49.6 | i | i | i
COCCNc1nc(Oc2cccc3ccccc23)c2sccc2n1 | i | i | i | i | i | nt | nt | nt | nt
O=C(NC(=S)NNC(=O)[C@H]1C[C@@H]1c1ccccc1)c1cccc(F)c1 | i | 77 | i | i | i | 74 | 83 | i | 30
COc1ccc(C(=O)CC(=O)C(=O)Nc2ccccc2Cl)cc1 | i | i | i | i | i | nt | nt | nt | nt
CCn1c(=O)c(C(=O)NNC(=O)c2ccccc2F)c(O)c2ccccc21 | i | 102 | i | i | 52 | 99 | 89 | 56 | 60
Cc1[nH]c2ccccc2c1CN1CCc2ccccc2C1 | i | nt | i | i | nt | nt | i | nt | i
CSc1nc(N)nc(SCC(=O)c2ccc(C)cc2)c1C#N | i | 52 | i | i | 54 | i | i | i | i
COC(=O)c1c(N)sc(C(=O)NCCc2ccccc2)c1C | i | 101 | i | i | 74 | 86 | i | 89 | 22
CC(C)[C@H](NC(=O)C1CC1)C(=O)N1CCC[C@H]1C(=O)NCCc1ccccc1Cl | nt | 61.9 | nt | nt | 69.0 | 92.4 | i | 89.9 | i
Cc1sc2ncnc(N3CCCCC3)c2c1C | i | i | i | i | i | nt | nt | nt | nt
CCN1CCCSC1=S | i | i | i | i | i | nt | nt | nt | nt
Cc1ccc(NC(=O)COc2ccccc2)cc1S(=O)(=O)N1CCCCC1 | i | i | i | i | i | nt | nt | nt | nt
COc1ccccc1NC(=O)Nc1nc(CC(=O)Nc2cccc(F)c2)cs1 | i | i | i | i | i | nt | nt | nt | nt
COc1ccc(C(=O)NC(=S)NNC(=O)c2cccc(C)c2)cc1 | nt | 170 | nt | nt | 104 | 148 | 122 | 106 | 74
O=C(Nc1ccncc1)Nc1cccc(Cl)c1 | i | 59.1 | i | i | i | 85.6 | 15.7 | 52.5 | i

Bioassay records deposited in PubChem BioAssay by The Scripps Research Institute Molecular Screening Center.
